# Screening data deposited in PubChem by several laboratories.
# SKKanGAS inh = S. pyogenes SKKanGAS growth inhibitors in kanamycin, primary screen, streptokinase expression inhibitor project, SKKanGAS strain, BacTiter-Glo luminescence. 6 h. hit rate 1.3% among 300,000. AID 1662, 2009. inhibition, % at 7.5 µM;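 active means mean replicate score, as percent of positive control median, at least 50; inconclusive means mean below 50 but one replicate at or above 50; inactive means mean and every replicate below 50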;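 further: strain carries kanamycin resistance gene driven by streptokinase promoter and grows in 40 µg/ml kanamycin; loss of luminescence reflects streptokinase promoter inhibition or plain growth inhibition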
# Autophagy HCS = autophagy modulators in MEF cells, primary screen, imaging, high-content, MEF GFP-LC3; MEF GFP-LC3 puncta imaging; test concentration mostly 10 µM; calls only at 10 µM (by protocol); hit rate 0.98% among 190,000;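 active means percentage of spot-positive cells more than 3 SD above its plate mean, without a fluorescence outlier flag or 80% toxicity; inconclusive means no clear call, values can overlap the other calls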
# Rad51 HR inh = human RAD51 strand exchange inhibitors, primary screen, biochemical, fluorescence; DNA repair protein RAD51 homolog 1 (Homo sapiens), Q06609; hRad51 DNA strand exchange, fluorescence dequenching; inhibition, % at 10 µM; hit rate 0.085% among 200,000; AID 1385, 2008;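 active means inhibition above 40% at the single screening dose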
# Target sequence (Q06609 whole entry, looked up): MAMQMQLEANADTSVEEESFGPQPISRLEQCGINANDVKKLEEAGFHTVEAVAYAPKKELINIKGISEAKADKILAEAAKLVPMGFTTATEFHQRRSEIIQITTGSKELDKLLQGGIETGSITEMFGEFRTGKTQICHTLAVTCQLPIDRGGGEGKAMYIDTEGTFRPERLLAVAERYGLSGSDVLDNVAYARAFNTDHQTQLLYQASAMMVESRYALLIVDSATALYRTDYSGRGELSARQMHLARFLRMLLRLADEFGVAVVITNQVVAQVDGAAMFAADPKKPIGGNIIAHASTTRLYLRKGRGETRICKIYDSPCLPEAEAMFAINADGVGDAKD
#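 Test system: preformed human Rad51 ssDNA filaments. Compound dosing: single dose, 10 µM final compound. Incubation: filaments 15 min 37 °C, then compound 30 min. Technique: FRET fluorescence dequenching, excitation 485 nm, emission 520 nm. Read-out basis: percent inhibition from fluorescence, normalised to plate control and blank means. Benchmarks: plate controls and plate blanks.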
# WT yeast gro inh = growth inhibition of WT strain, primary screen, mitochondrial fusion inhibitor project, WT and mutant strains, chemical genetic | mitochondrial fusion phenotypic screen | inhibition, % at 10 µM | hit rate 2.1% among 190,000; in the data active means inhibition above about 58%; tested in S. cerevisiae
# KCC2 mod = KCC2 cotransporter modulators, thallium flux, primary screen, cell-based, HEK293 KCC2, FluoZin-2 fluorescence, MLSMR. B-score of Tl+ flux slope (higher = more flux/activation; lower = inhibition) at 10 µM. hit rate 2.2% among 190,000. Solute carrier family 12 member 5 (Homo sapiens), Q9H2X9. KCC2 cells, thallium flux FluoZin-2 fluorescence. AID 1456, 2008;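 active means thallium flux slope and its plate-corrected score both differing from the plate sample mean at a set confidence after two filtering rounds, in either direction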;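 further: slope of fluorescence scaled to starting intensity during 10 to 20 s after thallium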
# Insulin prom up = insulin promoter activators in MIN6 cells, imaging, high-content screening, mouse beta cells; z-score at 5 µM; hit rate 0.3% among 190,000; MIN6 insulin promoter-GFP reporter; hits give high values;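 active means z-score above 3 at 5 µM with at least 500 cells counted in the well; inconclusive means wells under 500 cells, flagged as cytotoxic or low count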
# KCC2 sec1 = KCC2 modulators in sodium-free buffer, confirmation, cell-based, HEK293 KCC2, thallium flux, secondary assay; shares compounds with KCC2 mod; FluoZin2 fluorescence; hits give high values; normalised thallium flux (F/F0 slope) at 10 µM; hit rate 15% among 3,700; AID 1713, 2009;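 active means thallium flux slope above the same plate's solvent-only control mean plus 3 SD; inconclusive means the two replicate wells disagree; inactive means no significant difference from solvent-only control wells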
# KCC2 bumet counter = thallium flux persisting under bumetanide in KCC2 cells, confirmation, counter-screen for KCC2 modulator project, cell-based, HEK293 KCC2, FluoZin2, secondary assay 3. AID 1714, 2009. hit rate 49% among 3,700. HEK293-KCC2 + bumetanide/ouabain; hits give high values. normalized thallium flux at 10 µM. shares compounds with KCC2 mod;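 active means thallium entry rate above the same plate's blocked-transporter control wells by more than 3 SD; inconclusive means the two repeat wells disagree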;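 further: raw slope of fluorescence over initial fluorescence between 10 and 20 s after thallium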
# KCC2 sec2 = KCC2 modulators without ouabain present, confirmation, cell-based, HEK293 KCC2, thallium flux, FluoZin2, secondary assay 2; shares compounds with KCC2 mod; thallium flux FluoZin2 fluorescence; actives lie on both sides; F/F0 rise rate, 10–20 s post-thallium; normalized thallium flux at 10 µM; hit rate 23% among 3,700; AID 1715, 2009;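 active means thallium flux slope more than 3 SD above or below the plate's solvent-only control mean, mostly below; inconclusive means the two repeat wells disagreed; inactive means no significant shift from solvent-only controls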
# HEK293 Tl flux = thallium flux modulation in parental HEK cells, confirmation, counter-screen for KCC2 modulator project, cell-based, counterscreen 1; shares compounds with KCC2 mod; HEK293 parental cells, thallium flux FluoZin2, ouabain; baseline-ratio fluorescence slope, 10–20 s after thallium; thallium flux rate (normalised fluorescence) at 10 µM; hit rate 46% among 3,700;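 active means thallium flux rate significantly above the same plate's solvent-only control wells, beyond their mean plus 3 SD; inconclusive means the two replicate wells gave conflicting results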
# KCC2 ouabain = KCC2 inhibitors and activators, ouabain retest, confirmation, HEK-KCC2 cells. shares compounds with KCC2 mod. HEK293-KCC2, thallium flux FluoZin2 fluorescence; bidirectional: low = inhibitor, high = activator. raw Tl+ flux slope (below DMSO = inhibition, above = activation) at 10 µM. hit rate 48% among 3,700. AID 1717, 2009;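 active means thallium flux slope beyond 3 SD from same-plate DMSO control mean in most replicates, usually higher, sometimes lower; inconclusive means repeat tests gave conflicting results; inactive means no significant difference from controls in most replicates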;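 further: slope of initial-normalized fluorescence between seconds 10 and 20 after thallium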
# HEK293 Tl flux2 = native HEK Tl+ uptake effects, second counter-screen – HEK cells, counterscreen 2, counter-screen for KCC2 modulator project, confirmation | shares compounds with KCC2 mod | HEK293 parental, thallium flux FluoZin-2 fluorescence slope | thallium flux slope at 10 µM | hit rate 33% among 3,700 | AID 1718, 2009;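 active means thallium flux slope above the same plate's solvent-control mean plus 3 SD in both duplicate wells; inconclusive means duplicate wells that disagreed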;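 further: run without ouabain in cells lacking the KCC2 cotransporter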
# Hits are given with their value; n = inactive; u = inconclusive; x = no result shown. A selection: hits, their analogues and other compounds. The true share with any hit is near 4.2%.
SMILES,SKKanGAS inh,Autophagy HCS,Rad51 HR inh,WT yeast gro inh,KCC2 mod,Insulin prom up,KCC2 sec1,KCC2 bumet counter,KCC2 sec2,HEK293 Tl flux,KCC2 ouabain,HEK293 Tl flux2
CCOCCCNC(=O)c1ccc(-n2c(=S)[nH]c3ccccc3c2=O)cc1,n,n,n,n,10,x,u,0.015,n,0.0093,u,0.01
CC(C)c1ccc(NC(=O)c2csnn2)cc1,n,n,n,n,6.7,n,n,n,n,n,n,n
CCOc1ccccc1C(=O)N(C)Cc1cc2ccccc2[nH]c1=O,n,n,n,n,n,n,x,x,x,x,x,x
CCCn1c(SCN2C(=O)c3ccccc3C2=O)nc2cc(Cl)ccc2c1=O,n,n,x,n,106,x,0.038,0.17,0.053,0.092,0.084,0.046
O=C(NNc1nc2c(F)cc(F)cc2s1)C1COc2ccccc2O1 (centres undefined),n,n,n,n,6,n,u,0.036,n,u,0.033,u
COc1ccc(S(=O)(=O)N(C)CC(=O)N2CCN(Cc3ccccc3)CC2)cc1C,n,n,n,n,-4.1,n,n,n,0.026,n,0.015,n
CN(C(=O)C1CCCO1)C1CCS(=O)(=O)C1 (centres undefined),n,x,x,x,x,x,x,x,x,x,x,x
CN(c1ccccc1)S(=O)(=O)c1cccc(NC(=O)CSc2ncc(C(F)(F)F)cc2Cl)c1,n,n,n,n,n,x,x,x,x,x,x,x
O=C(O)CCC(=O)N1CCC(n2nnc3cc(C(F)(F)F)ccc32)CC1,n,x,n,x,n,n,x,x,x,x,x,x
Cc1cc(C(=O)NNc2ccc(C(C)C)cc2)n(C(C)(C)C)n1,n,x,n,x,n,x,x,x,x,x,x,x
COC(=O)CC1C(=O)NCCN1C(=O)CSc1nc2ccccc2o1 (centres undefined),n,n,n,n,n,n,x,x,x,x,x,x
O=[N+]([O-])c1ccc(CN2CCN(c3ccccc3)CC2)o1,n,x,x,x,x,x,x,x,x,x,x,x
COc1ccccc1CNS(=O)(=O)c1ccc(Cl)s1,n,x,x,x,x,x,x,x,x,x,x,x
OCc1ccccc1CNCc1ccccc1,n,n,n,n,x,n,n,n,n,n,n,n
O=C(NC(=O)c1ccncc1)NC(c1ccccc1)c1ccccc1,n,n,n,n,-4.8,n,n,n,n,u,n,n
CCc1c(-c2n[nH]c(=S)n2Cc2ccccc2)csc1C,n,n,n,n,14,n,u,0.0663,n,0.0168,0.0346,0.0113
Cc1cc(C)c(NC(=O)CC(=O)c2ccccc2)c(Cl)c1,n,x,x,x,x,x,x,x,x,x,x,x
Cn1c(-c2sc3cc(C(F)(F)F)cnc3c2-c2cccs2)n[nH]c1=S,n,n,x,65,10,n,n,0.015,n,0.0099,u,n
Cc1noc(/C=C/c2ccco2)c1S(=O)(=O)N1CCC(C(=O)N2CCc3ccccc3C2)CC1,n,n,x,n,n,n,n,n,0.026,n,u,n
COc1ccc(NC(=O)CN2CCN(S(=O)(=O)N3CCCCCC3)CC2)cc1,n,x,x,x,x,x,x,x,x,x,x,x
Cc1cc(NC(=O)CSc2ccc(-c3ccc(F)cc3)nn2)no1,n,n,n,n,-5.24,n,n,n,0.0247,n,u,n
CC(C1CC2CCC1C2)n1c(-c2ccco2)n[nH]c1=S (centres undefined),n,n,n,72,21,n,0.017,0.07,u,0.028,0.056,0.016
CCNC(=S)N/N=C/c1ccc(F)cc1,n,n,n,n,n,n,x,x,x,x,x,x
Cc1ccc(S(=O)(=O)NCCc2nnc(SCc3cccnc3)n2C)cc1,n,x,x,x,x,x,x,x,x,x,x,x
Cc1nc([N+](=O)[O-])cn1CC(=O)Nc1ccc(F)c(Cl)c1,n,x,x,x,x,x,x,x,x,x,x,x
SMILES,SKKanGAS inh,Autophagy HCS,Rad51 HR inh,WT yeast gro inh,KCC2 mod,Insulin prom up,KCC2 sec1,KCC2 bumet counter,KCC2 sec2,HEK293 Tl flux,KCC2 ouabain,HEK293 Tl flux2
CCOC(=O)C1CCCN(C(=O)CN2C(=O)c3ccccc3C2=O)C1 (centres undefined),n,n,n,n,n,n,x,x,x,x,x,x
Cn1c(COc2ccc3ccccc3c2)nnc1SCC(=O)OC1CCCCC1,n,n,n,n,n,n,x,x,x,x,x,x
O=C(C1CCN(S(=O)(=O)c2cccs2)CC1)N1CCc2ccccc2C1,n,n,n,n,-4.1,n,n,n,0.024,n,0.018,n
O=[N+]([O-])c1cc(CN2CCCCCC2)ccc1O,n,x,x,x,x,x,x,x,x,x,x,x
CCCn1nc([N+](=O)[O-])c(C(C#N)c2nc3ccccc3s2)c(Cl)c1=O (centres undefined),n,n,n,78,-6.1,n,n,0.0059,u,0.0058,0.011,0.0081
CC(=O)c1c(N)c(C#N)c(C)n1-c1ccc(Br)cc1,n,n,n,n,n,n,x,x,x,x,x,x
COc1cc(NC(=O)CSc2nccc(=O)[nH]2)c(C)cc1[N+](=O)[O-],n,n,n,n,-3.4,n,n,n,n,n,n,n
CCCCCCCCNC(=S)NCCN1CCCCC1,n,n,n,n,n,n,x,x,x,x,x,x
CCCCN(C)CCCNC(=O)C1CC(=O)N(Cc2ccc(OC)cc2)C1 (centres undefined),n,n,n,n,x,n,n,n,n,n,n,n
